For one test, the target named is T1, Lysyl oxidase homolog 2 (Mus musculus, UniProt P58022).
T1 sequence (P58022 whole entry): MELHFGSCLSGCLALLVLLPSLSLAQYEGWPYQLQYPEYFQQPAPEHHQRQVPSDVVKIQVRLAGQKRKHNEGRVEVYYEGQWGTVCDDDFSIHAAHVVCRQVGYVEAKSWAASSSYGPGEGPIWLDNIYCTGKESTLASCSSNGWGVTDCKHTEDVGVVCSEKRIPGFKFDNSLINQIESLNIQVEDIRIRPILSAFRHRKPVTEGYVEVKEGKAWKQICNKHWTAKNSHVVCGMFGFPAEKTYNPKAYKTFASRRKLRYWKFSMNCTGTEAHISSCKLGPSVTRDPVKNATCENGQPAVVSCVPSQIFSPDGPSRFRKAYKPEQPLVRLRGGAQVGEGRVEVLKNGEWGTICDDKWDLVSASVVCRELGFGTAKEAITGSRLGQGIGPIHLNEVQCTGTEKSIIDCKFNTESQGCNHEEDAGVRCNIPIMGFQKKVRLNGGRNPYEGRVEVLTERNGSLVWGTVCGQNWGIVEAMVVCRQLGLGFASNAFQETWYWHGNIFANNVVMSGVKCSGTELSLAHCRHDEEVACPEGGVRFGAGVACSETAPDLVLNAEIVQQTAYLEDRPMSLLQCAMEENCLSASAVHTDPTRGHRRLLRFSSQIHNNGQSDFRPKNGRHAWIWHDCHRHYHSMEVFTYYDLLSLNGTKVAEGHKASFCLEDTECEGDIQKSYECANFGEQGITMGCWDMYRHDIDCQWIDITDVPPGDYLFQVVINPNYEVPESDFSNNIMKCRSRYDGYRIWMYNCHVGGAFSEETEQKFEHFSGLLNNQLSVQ
Description: Inhibition of recombinant mouse C-terminal His-tagged LOLX2 (26-776 residues) expressed in mouse myeloma cells using putrescine as substrate preincubated with enzyme for 30 mins followed by substrate addition and measured every 2.5 mins for 30 mins by Amplex-Red oxidation assay. The gist of the method: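 LOXL2 enzyme preincubated with compound for 30 min at 37 °C, then Amplex Red (120 µM) / HRP (1.5 U/mL) mix containing 5 mM putrescine added. Buffer: 1.2 M urea, 50 mM sodium borate, pH 8.2. H2O2 fluorescence (ex 565/em 590) read every 2.5 min for 30 min at 37 °C; BAPN 100 µM as positive control; n≥2.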

The target in test [1] is T2, Amine oxidase [flavin-containing] A (Homo sapiens, UniProt P21397).
T2 sequence (P21397 whole entry): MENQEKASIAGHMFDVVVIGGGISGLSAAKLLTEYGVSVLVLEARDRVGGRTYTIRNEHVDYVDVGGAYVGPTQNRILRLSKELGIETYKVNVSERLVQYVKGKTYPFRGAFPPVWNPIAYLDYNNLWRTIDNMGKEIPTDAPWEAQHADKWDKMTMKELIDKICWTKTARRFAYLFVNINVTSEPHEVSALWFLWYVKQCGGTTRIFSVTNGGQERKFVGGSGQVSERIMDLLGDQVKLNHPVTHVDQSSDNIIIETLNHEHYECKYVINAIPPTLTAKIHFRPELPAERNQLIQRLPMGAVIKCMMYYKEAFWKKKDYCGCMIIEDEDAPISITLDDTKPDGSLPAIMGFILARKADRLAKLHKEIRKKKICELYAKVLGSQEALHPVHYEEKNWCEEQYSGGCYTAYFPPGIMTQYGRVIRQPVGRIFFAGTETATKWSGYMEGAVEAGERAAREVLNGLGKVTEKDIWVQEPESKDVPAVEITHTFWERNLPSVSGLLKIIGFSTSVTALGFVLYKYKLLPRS
The test is described as follows: Inhibition of recombinant human MAOA expressed in baculovirus infected in BTI cells using tyramine as substrate preincubated with enzyme for 30 mins followed by substrate addition and measured every 2.5 mins for 30 mins by Amplex-Red oxidation assay.

In test [2] the target is T3, Amine oxidase [flavin-containing] B (Homo sapiens, UniProt P27338).
T3 sequence (P27338 whole entry): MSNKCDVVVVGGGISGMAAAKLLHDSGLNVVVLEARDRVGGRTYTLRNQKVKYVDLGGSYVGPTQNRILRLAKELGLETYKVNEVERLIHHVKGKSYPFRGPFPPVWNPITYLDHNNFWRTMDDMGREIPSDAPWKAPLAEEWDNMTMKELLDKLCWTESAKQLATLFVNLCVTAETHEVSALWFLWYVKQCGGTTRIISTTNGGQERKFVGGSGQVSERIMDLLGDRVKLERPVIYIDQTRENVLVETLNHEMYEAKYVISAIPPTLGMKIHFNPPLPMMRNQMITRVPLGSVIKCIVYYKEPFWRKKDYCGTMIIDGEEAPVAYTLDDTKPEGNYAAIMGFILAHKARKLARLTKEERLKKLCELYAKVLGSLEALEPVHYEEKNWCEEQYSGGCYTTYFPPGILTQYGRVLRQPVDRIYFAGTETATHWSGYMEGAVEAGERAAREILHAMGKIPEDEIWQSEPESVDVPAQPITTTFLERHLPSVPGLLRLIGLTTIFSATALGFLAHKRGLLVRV
The test is described as follows: Inhibition of recombinant human MAOB expressed in baculovirus infected in BTI cells using benzylamine as substrate preincubated with enzyme for 30 mins followed by substrate addition and measured every 2.5 mins for 30 mins by Amplex-Red oxidation assay.

Test [3] has as its target T4, Amine oxidase [copper-containing] 3 (Homo sapiens, UniProt Q16853).
T4 sequence (Q16853 whole entry): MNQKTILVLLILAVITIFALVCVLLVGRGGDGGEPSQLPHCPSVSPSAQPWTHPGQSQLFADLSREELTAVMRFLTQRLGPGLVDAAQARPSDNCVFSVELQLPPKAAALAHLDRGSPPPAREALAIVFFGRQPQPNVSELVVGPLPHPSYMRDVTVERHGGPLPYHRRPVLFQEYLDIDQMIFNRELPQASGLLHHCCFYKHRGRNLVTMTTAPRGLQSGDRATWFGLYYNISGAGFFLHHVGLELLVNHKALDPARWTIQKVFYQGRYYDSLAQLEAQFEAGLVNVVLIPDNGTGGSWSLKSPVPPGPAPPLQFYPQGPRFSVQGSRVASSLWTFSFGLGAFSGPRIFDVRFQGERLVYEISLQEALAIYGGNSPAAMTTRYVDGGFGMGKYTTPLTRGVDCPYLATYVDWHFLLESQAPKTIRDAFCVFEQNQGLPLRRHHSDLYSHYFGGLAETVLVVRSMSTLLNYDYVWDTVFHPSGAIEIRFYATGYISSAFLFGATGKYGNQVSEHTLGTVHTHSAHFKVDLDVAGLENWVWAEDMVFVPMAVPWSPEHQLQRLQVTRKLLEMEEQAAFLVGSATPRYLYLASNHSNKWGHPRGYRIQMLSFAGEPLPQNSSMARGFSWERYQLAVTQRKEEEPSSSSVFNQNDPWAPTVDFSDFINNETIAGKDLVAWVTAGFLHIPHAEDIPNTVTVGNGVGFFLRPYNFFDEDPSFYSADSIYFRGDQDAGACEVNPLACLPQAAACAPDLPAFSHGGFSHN
Description: Inhibition of recombinant human SSAO using benzylamine as substrate preincubated with enzyme for 30 mins followed by substrate addition and measured every 2.5 mins for 30 mins by Amplex-Red oxidation assay.

pIC50: −log10 of the molar value.

Regarding `Cc1c(-c2cccc(S(=O)(=O)N(C)C)c2)c2cc(C(=O)O)ccc2n1C/C(F)=C/CN.Cl`, the pIC50 on Lysyl oxidase homolog 2 is 8.22; in test [1] (read-out: IC50), under 4.52; in test [2] (read-out: IC50), under 4.52; in test [3] (read-out: IC50) it was under 4.52.
For `Cc1c(-c2cccc(S(=O)(=O)N(C)C)c2)c2ccccc2n1C/C(F)=C/CN.Cl`, the IC50 in test [1] (read-out: pIC50 (converted)) is over 31.6 µM; in test [2] (read-out: pIC50 (converted)), over 31.6 µM; in test [3] (read-out: pIC50 (converted)), 7.94 µM.

As a reminder, the pIC50 is −log10 of the IC50, conventionally taken in molar units.

The values are drawn from ChEMBL document CHEMBL4321820, “Identification and Optimization of Mechanism-Based Fluoroallylamine Inhibitors of Lysyl Oxidase-like 2/3” (J Med Chem, 2019).
